Assay results from ChEMBL document CHEMBL1137767, “2-(3-Aryl-2-propenoyl)-3-methylquinoxaline-1,4-dioxides: a novel cluster of tumor-specific cytotoxins which reverse multidrug resistance” (Bioorg Med Chem, 2009).
Active and inactive are the calls of the source.

Experiments:
[1] = Growth inhibition of human Molt4/C8 cells after 3 days; type: functional, cell-based; details: MOLT-4, 72 h
How it was run: (§1)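 Human CEM and Molt 4/C8 T-lymphocytes were grown for three days with or without serial dilutions of the compound. IC50 is the concentration that inhibits cell growth by 50%.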

CCRF-CEM [2] = test: Growth inhibition of human CEM cells after 3 days; type: functional, cell-based; details: 72 h; how it was run: as §1
[3] = molecular target: T1, ATP-dependent translocase ABCB1 (Homo sapiens, UniProt P08183); test: Reversal of P-glycoprotein-mediated multidrug resistance in human MDR1 gene transfected mouse L5178Y cells assessed as fluorescence activity ratio at 20 uM by rhodamine 123 accumulation assay; type: cell-based
How it was run: (§2)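 Murine L-5178Y lymphoma cells transfected with human MDR1 gene (P-gp-overexpressing), alongside parental cells, treated or untreated with compound; rhodamine 123 accumulation measured by fluorescence; FAR = ratio of fluorescence intensity in treated versus untreated cells, values above 1 taken as MDR reversal.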

[4] = molecular target: T1, ATP-dependent translocase ABCB1; test: Reversal of P-glycoprotein-mediated multidrug resistance in human MDR1 gene transfected mouse L5178Y cells assessed as fluorescence activity ratio at 200 uM by rhodamine 123 accumulation assay; type: cell-based; how it was run: as §2
[5] = Cytotoxicity against human HGF cells after 48 hrs; type: cell-based
[6] = Cytotoxicity against human HPC cells after 48 hrs; type: cell-based
[7] = Cytotoxicity against human HPLF cells after 48 hrs; type: cell-based
HL-60 [8] = test: Cytotoxicity against human HL60 cells after 48 hrs; type: functional; details: HL-60, 48 h
HSC-2 = test: Cytotoxicity against human HSC2 cells after 48 hrs; type: functional; details: HSC-2, 48 h
HSC-3 = test: Cytotoxicity against human HSC3 cells after 48 hrs; type: functional; details: HSC-3, 48 h
HSC-4 = test: Cytotoxicity against human HSC4 cells after 48 hrs; type: functional; details: HSC-4, 48 h
CCRF-CEM [9] = test: Growth inhibition of human CCRF-CEM cells at 10 uM; type: functional, cell-based
How it was run: (§3)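 Human tumor cell line panel (59 lines across leukemia, melanoma, non-small cell lung, colon, CNS, ovarian, renal, prostate, breast) treated at a single 10 uM concentration; growth inhibition recorded per line.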

HL-60 [10] = test: Growth inhibition of human HL60 cells at 10 uM; type: functional, cell-based; how it was run: as §3
K562 = test: Growth inhibition of human K562 cells at 10 uM; type: functional, cell-based; how it was run: as §3
RPMI8266 = test: Growth inhibition of human […] cells at 10 uM; type: functional, cell-based; how it was run: as §3
A549 = test: Growth inhibition of human A549 cells at 10 uM; type: functional, cell-based; how it was run: as §3
EKVX = test: Growth inhibition of human EKVX cells at 10 uM; type: functional, cell-based; how it was run: as §3
HOP-92 = test: Growth inhibition of human HOP92 cells at 10 uM; type: functional, cell-based; how it was run: as §3
NCI-H23 = test: Growth inhibition of human NCI-H23 cells at 10 uM; type: functional, cell-based; how it was run: as §3
NCI-H460 = test: Growth inhibition of human NCI-H460 cells at 10 uM; type: functional, cell-based; how it was run: as §3
NCI-H522 = test: Growth inhibition of human NCI-H522 cells at 10 uM; type: functional, cell-based; how it was run: as §3
HCC 2998 = test: Growth inhibition of human HCC2998 cells at 10 uM; type: functional, cell-based; how it was run: as §3
HCT-116 = test: Growth inhibition of human HCT116 cells at 10 uM; type: functional, cell-based; how it was run: as §3
HCT-15 = test: Growth inhibition of human HCT15 cells at 10 uM; type: functional, cell-based; how it was run: as §3
SW-620 = test: Growth inhibition of human SW620 cells at 10 uM; type: functional, cell-based; how it was run: as §3
SF-295 = test: Growth inhibition of human SF295 cells at 10 uM; type: functional, cell-based; how it was run: as §3
SNB-75 = test: Growth inhibition of human SNB75 cells at 10 uM; type: functional, cell-based; how it was run: as §3
U-251 = test: Growth inhibition of human U251 cells at 10 uM; type: functional, cell-based; how it was run: as §3
LOX IMVI = test: Growth inhibition of human LOXIMVI cells at 10 uM; type: functional, cell-based; how it was run: as §3
M14 = test: Growth inhibition of human M14 cells at 10 uM; type: functional, cell-based; how it was run: as §3
UACC-62 = test: Growth inhibition of human UACC62 cells at 10 uM; type: functional, cell-based; how it was run: as §3
IGROV-1 = test: Growth inhibition of human IGROV1 cells at 10 uM; type: functional, cell-based; how it was run: as §3
OVCAR-3 = test: Growth inhibition of human OVCAR-3 cells at 10 uM; type: functional, cell-based; how it was run: as §3
OVCAR-4 = test: Growth inhibition of human OVCAR4 cells at 10 uM; type: functional, cell-based; how it was run: as §3
OVCAR-8 = test: Growth inhibition of human OVCAR8 cells at 10 uM; type: functional, cell-based; how it was run: as §3
A498 = test: Growth inhibition of human A498 cells at 10 uM; type: functional, cell-based; how it was run: as §3
CAKI-1 = test: Growth inhibition of human Caki1 cells at 10 uM; type: functional, cell-based; how it was run: as §3
RXF 393 = test: Growth inhibition of human RXF393 cells at 10 uM; type: functional, cell-based; how it was run: as §3
UO-31 = test: Growth inhibition of human UO31 cells at 10 uM; type: functional, cell-based; how it was run: as §3
PC-3 = test: Growth inhibition of human PC3 cells at 10 uM; type: functional, cell-based; how it was run: as §3
DU-145 = test: Growth inhibition of human DU145 cells at 10 uM; type: functional, cell-based; how it was run: as §3
MCF7 = test: Growth inhibition of human MCF7 cells at 10 uM; type: functional, cell-based; how it was run: as §3
NCI/ADR-RES = test: Growth inhibition of human NCI/ADR-RES cells at 10 uM; type: functional, cell-based; how it was run: as §3
MDA-MB-468 = test: Growth inhibition of human MDA-MB-468 cells at 10 uM; type: functional, cell-based; how it was run: as §3
Hs-578T = test: Growth inhibition of human Hs 578T cells at 10 uM; type: functional, cell-based; how it was run: as §3
MDA-MB-435 = test: Growth inhibition of human MDA-MB-435 cells at 10 uM; type: functional, cell-based; how it was run: as §3
T47D = test: Growth inhibition of human T47D cells at 10 uM; type: functional, cell-based; how it was run: as §3

T1 sequence (P08183 whole entry): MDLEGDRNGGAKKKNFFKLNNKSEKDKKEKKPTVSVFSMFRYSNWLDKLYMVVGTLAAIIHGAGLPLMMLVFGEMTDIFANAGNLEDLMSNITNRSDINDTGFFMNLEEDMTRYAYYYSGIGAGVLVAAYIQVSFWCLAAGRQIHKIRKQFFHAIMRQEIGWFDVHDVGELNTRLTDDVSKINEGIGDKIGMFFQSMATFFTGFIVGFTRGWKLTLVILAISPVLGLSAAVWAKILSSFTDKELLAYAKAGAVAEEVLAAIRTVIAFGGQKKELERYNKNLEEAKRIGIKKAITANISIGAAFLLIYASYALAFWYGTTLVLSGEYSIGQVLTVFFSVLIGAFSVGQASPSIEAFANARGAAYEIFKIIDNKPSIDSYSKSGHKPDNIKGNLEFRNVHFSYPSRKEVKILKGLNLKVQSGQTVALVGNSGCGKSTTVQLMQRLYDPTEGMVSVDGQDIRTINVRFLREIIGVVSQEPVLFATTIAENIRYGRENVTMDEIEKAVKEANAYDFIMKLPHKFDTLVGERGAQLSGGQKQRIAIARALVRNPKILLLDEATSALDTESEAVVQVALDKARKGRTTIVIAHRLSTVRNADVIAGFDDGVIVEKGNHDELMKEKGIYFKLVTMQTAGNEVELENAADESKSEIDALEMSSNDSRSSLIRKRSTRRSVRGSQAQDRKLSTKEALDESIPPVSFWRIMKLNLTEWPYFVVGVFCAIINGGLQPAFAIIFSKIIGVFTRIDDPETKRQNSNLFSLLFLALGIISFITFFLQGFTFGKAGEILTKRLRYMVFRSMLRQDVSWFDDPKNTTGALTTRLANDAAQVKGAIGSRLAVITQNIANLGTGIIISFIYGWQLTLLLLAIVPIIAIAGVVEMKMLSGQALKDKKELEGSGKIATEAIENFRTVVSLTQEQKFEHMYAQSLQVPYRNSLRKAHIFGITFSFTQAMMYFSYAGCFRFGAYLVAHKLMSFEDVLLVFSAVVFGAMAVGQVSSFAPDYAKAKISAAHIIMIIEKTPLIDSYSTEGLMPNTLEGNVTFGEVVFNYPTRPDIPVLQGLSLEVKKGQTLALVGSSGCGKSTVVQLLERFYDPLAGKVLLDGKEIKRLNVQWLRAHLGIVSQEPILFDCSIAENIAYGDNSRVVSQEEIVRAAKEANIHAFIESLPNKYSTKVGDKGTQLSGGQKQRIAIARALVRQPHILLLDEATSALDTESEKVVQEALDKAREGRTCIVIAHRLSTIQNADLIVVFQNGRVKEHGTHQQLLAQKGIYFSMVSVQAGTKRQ

COc1ccc(/C=C/C(=O)c2c(C)[n+]([O-])c3ccccc3[n+]2[O-])cc1
93 µM: CC50 at 48 h [7]
52 µM: CC50 at 48 h [5]
16 µM: CC50 (HL-60 [8])
27.6 µM: IC50 (CCRF-CEM [2])
20 µM: CC50 (HSC-2)
92 µM: CC50 at 48 h [6]
active: growth inhibition (GI) (CCRF-CEM [9]) | growth inhibition (GI) (HL-60 [10]) | growth inhibition (GI) (K562) | growth inhibition (GI) (RPMI8266) | growth inhibition (GI) (A549) | growth inhibition (GI) (EKVX) | growth inhibition (GI) (HOP-92) | growth inhibition (GI) (NCI-H23) | growth inhibition (GI) (NCI-H460) | growth inhibition (GI) (NCI-H522) | growth inhibition (GI) (HCC 2998) | growth inhibition (GI) (HCT-116) | growth inhibition (GI) (HCT-15) | growth inhibition (GI) (SW-620) | growth inhibition (GI) (SF-295) | growth inhibition (GI) (SNB-75) | growth inhibition (GI) (U-251) | growth inhibition (GI) (LOX IMVI) | growth inhibition (GI) (M14) | growth inhibition (GI) (UACC-62) | growth inhibition (GI) (IGROV-1) | growth inhibition (GI) (OVCAR-3) | growth inhibition (GI) (OVCAR-4) | growth inhibition (GI) (OVCAR-8) | growth inhibition (GI) (A498) | growth inhibition (GI) (CAKI-1) | growth inhibition (GI) (RXF 393) | growth inhibition (GI) (UO-31) | growth inhibition (GI) (PC-3) | growth inhibition (GI) (DU-145) | growth inhibition (GI) (MCF7) | growth inhibition (GI) (NCI/ADR-RES) | growth inhibition (GI) (MDA-MB-468) | growth inhibition (GI) (Hs-578T) | growth inhibition (GI) (MDA-MB-435) | growth inhibition (GI) (T47D)
31.7: Ratio [4]
25.8 µM: IC50 [1]
4.25: Ratio [3]
23 µM: CC50 (HSC-3)
11 µM: CC50 (HSC-4)

COc1ccc(/C=C/C(=O)c2c(C)[n+]([O-])c3ccccc3[n+]2[O-])cc1OC
18.5 µM: IC50 [1]
14 µM: CC50 (HL-60 [8])
23: Ratio [4]
117 µM: CC50 at 48 h [5]
38 µM: CC50 (HSC-4)
25 µM: CC50 (HSC-2)
156 µM: CC50 at 48 h [7]
142 µM: CC50 at 48 h [6]
active: growth inhibition (GI) (CCRF-CEM [9]) | growth inhibition (GI) (HL-60 [10]) | growth inhibition (GI) (K562) | growth inhibition (GI) (RPMI8266) | growth inhibition (GI) (A549) | growth inhibition (GI) (EKVX) | growth inhibition (GI) (HOP-92) | growth inhibition (GI) (NCI-H23) | growth inhibition (GI) (NCI-H460) | growth inhibition (GI) (NCI-H522) | growth inhibition (GI) (HCC 2998) | growth inhibition (GI) (HCT-116) | growth inhibition (GI) (HCT-15) | growth inhibition (GI) (SW-620) | growth inhibition (GI) (SF-295) | growth inhibition (GI) (SNB-75) | growth inhibition (GI) (U-251) | growth inhibition (GI) (LOX IMVI) | growth inhibition (GI) (M14) | growth inhibition (GI) (UACC-62) | growth inhibition (GI) (IGROV-1) | growth inhibition (GI) (OVCAR-3) | growth inhibition (GI) (OVCAR-4) | growth inhibition (GI) (OVCAR-8) | growth inhibition (GI) (A498) | growth inhibition (GI) (CAKI-1) | growth inhibition (GI) (RXF 393) | growth inhibition (GI) (UO-31) | growth inhibition (GI) (PC-3) | growth inhibition (GI) (DU-145) | growth inhibition (GI) (MCF7) | growth inhibition (GI) (NCI/ADR-RES) | growth inhibition (GI) (MDA-MB-468) | growth inhibition (GI) (Hs-578T) | growth inhibition (GI) (MDA-MB-435) | growth inhibition (GI) (T47D)
31 µM: CC50 (HSC-3)
5.01: Ratio [3]
19.2 µM: IC50 (CCRF-CEM [2])
